High-throughput results (PubChem BioAssay)
SF1 activator – activators of human nuclear receptor SF-1 | Q13285 | CHO-K1 Gal4-SF-1 LBD luciferase reporter; % increase over DMSO SF-1-specific signal | activation, % at 10 µM | 65,000 tested, 1.9% active;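 active = activation above the mean activation of all tested compounds plus 3 SD, cut at about 50% in these data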
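Material: CHO-K1 cells with Gal4–hSF-1 LBD chimera plus Gal4-driven luciferase / Input: 4,000 CHO-K1 cells per well / Incubation: compound exposure 20 h at 37 °C / Signal: luminescence read 15 min after SteadyLite luciferase reagent, after room-temperature equilibration / Read-out: percent activation versus DMSO / Benchmarks: DMSO negative control and −SF1 background wells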
MT1-MMP txn act – activates MT1-MMP transcription; activation factor at 10 µM; AID 750; 86,000 tested, 0.16% active; HT1080 MT1-MMP promoter luciferase reporter, luminescence, overnight; hits give high values;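 active = activation factor of at least 2 for MT1-MMP transcription at 10 µM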
WNV NS2B-NS3 inh – WNV NS2B-NS3 proteinase inhibition. z-score (test concentration not listed). 65,000 tested, 0.18% active. AID 577. WNV NS2B-NS3 protease, fluorogenic substrate Ex360/Em465; hits give low values; in the data active = z-score below about -3
MMP13 inh – blocks human MMP13 activity; 65,000 tested, 0.07% active; MMP-13 fTHP FRET cleavage, Mca fluorescence; P45452; inhibition, % at 4 µM;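 active = inhibition above the mean of compound-free control plate wells plus 3 SD, cut at about 14% in these data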;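 note: 0% = DMSO wells and 100% = wells with reference MMP-13 inhibitor after basal subtraction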
RORa activator – activators of human nuclear receptor RORA; CHO-K1 Gal4-RORA LBD luciferase reporter, luminescence; percent increase over mock-subtracted basal signal; P35398; 65,000 tested, 1.5% active; activation, % at 10 µM;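 active = activation above the mean of all tested compounds plus 3 SD, cut at about 49% in these data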;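 note: 0% = DMSO-treated RORA cells and 100% = added signal equal to DMSO minus mock-transfected cells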
Target sequence (P35398 whole entry, looked up, the tested form may be a part): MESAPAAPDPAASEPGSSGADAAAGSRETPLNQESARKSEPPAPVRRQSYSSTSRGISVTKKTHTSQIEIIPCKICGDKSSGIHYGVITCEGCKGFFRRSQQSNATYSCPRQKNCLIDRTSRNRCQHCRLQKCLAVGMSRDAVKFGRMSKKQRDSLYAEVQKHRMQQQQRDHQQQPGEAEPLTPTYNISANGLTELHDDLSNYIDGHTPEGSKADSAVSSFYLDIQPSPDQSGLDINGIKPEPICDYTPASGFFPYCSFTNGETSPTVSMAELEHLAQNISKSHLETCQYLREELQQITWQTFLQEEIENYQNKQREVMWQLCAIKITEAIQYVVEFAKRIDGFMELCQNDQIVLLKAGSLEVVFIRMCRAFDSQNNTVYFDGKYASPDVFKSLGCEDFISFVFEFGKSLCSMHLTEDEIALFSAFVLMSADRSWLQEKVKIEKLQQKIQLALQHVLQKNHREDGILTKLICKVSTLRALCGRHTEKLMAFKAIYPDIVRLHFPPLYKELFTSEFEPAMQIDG
* marks the source's active call; other numbers are inactive results; / = no result given. Most compounds without a hit are left out; they make up all but 2.3% or so of the library.

SMILES	SF1 activator	MT1-MMP txn act	WNV NS2B-NS3 inh	MMP13 inh	RORa activator
O=C1CC(c2ccc(F)c(Br)c2)C2=C(CCCC2=O)N1 (stereo unspecified)	-3	2.3*	-0.59	2	-14
O=C1CC(c2ccco2)Sc2nc3ccccc3n21 (stereo unspecified)	33	1.8	-0.13	6	16
CC(=O)N=C(N)Sc1nc2ccccc2[nH]1	98*	1.4	0.61	-3	31
COc1cccc(-c2nc(-c3ccccn3)no2)c1OC	50*	1.3	0.6	2	15
CC(=O)N(Cc1cc(=O)[nH]c2ccccc12)c1ccccc1	-19	1.2	-0.27	-4	-20
CCN1CCN(c2ncnc3c2cnn3-c2ccc(Cl)cc2)CC1	41	1.1	1.1	-6	26
COc1c2c(nc3occc13)C(CCC(C)(C)O)(OC)C(O)CC2 (stereo unspecified)	-11	1.2	-0.5	-1	-21
CCCC[C@@H]1C[C@H]1C(NC(=O)c1cccs1)c1ccc(Cl)cc1 (stereo partly specified)	/	1.2	/	/	/
COCC(C)NC(=O)c1cc(-c2cccc(OC)c2)on1 (stereo unspecified)	71*	1.5	-0.19	-6	34
Cc1ccc(N=Cc2nc(-c3ccco3)oc2O)cc1	104*	1.5	-0.65	-6	47
O=C(NCc1ccc2c(c1)OCO2)c1c[nH]c2ccc(S(=O)(=O)N3CCOCC3)cc2c1=O	-8	1.1	1.5	2	-15
COc1ccc2c(c1OC)C(=O)N(c1ccccn1)C2	69*	1.2	-0.79	-40	52*
OC1c2ccccc2-c2nc3ccccc3cc21 (stereo unspecified)	/	1	/	/	/
Cc1ccc(C(=O)CSc2ccccn2)cc1	84*	1.2	1.6	6	34
COc1ccc(OC)c2c(C)cc(N3CCCN(C)CC3)nc12	/	/	0.62	/	/
O=C(COC(=O)C1c2ccccc2Oc2ccccc21)NC1CCS(=O)(=O)C1 (stereo unspecified)	9	1	0.23	1	9
COCCNC(=O)c1csc2c1CCCC2	10	1.1	1.6	0	14
O=C(COc1ccccc1Cl)Nc1ccc(Cl)cn1	74*	1.5	-1.1	-1	62*
Cc1cccc(-n2ncc3c(N4CCC(C)CC4)ncnc32)c1	70*	/	0.64	2	36
CNC(=O)Cn1nc(-c2ccc(C)c(S(=O)(=O)N(C)C)c2)c2ccccc2c1=O	/	1	/	/	/
CCOC(=O)N1CCC(Nc2ncnc3c2cnn3-c2ccccc2)CC1	15	1	-0.43	-14	1
COC(=O)c1cccc(C23CC4(C2)[C@H](CN(CC2CCCCC2)[C@@H]4c2ccccc2)C3c2ccc(C(F)(F)F)cc2)c1 (stereo partly specified)	/	1	/	/	/
COc1ccc(Cc2nnc(NC(=O)c3cccs3)s2)cc1	15	1.1	0.08	-7	51*
O=C(Nc1ccncc1)C1CCCN(S(=O)(=O)c2cccc3cccnc23)C1 (stereo unspecified)	36	/	-0.79	0	57*
C=CCOC(=O)C1=C(C)Nc2nc3ccccc3n2C1c1ccncc1 (stereo unspecified)	1	1.2	-3.1*	0	12
SMILES	SF1 activator	MT1-MMP txn act	WNV NS2B-NS3 inh	MMP13 inh	RORa activator
COc1ccc(-c2noc(COc3ccccc3OC)n2)cc1OC	16	1.2	-1.8	6	26
CC(C)CC(=O)Nc1ccc2oc(-c3cccnc3)nc2c1	32	1.5	0.45	-263	46
COC(=O)C1(Cc2ccccc2)C=C2C(=C(c3ccccc3)C(=O)C2C)CN1 (stereo unspecified)	/	1	/	/	/
O=C(Cc1c[nH]c2ccccc12)NCc1ccc2c(c1)OCO2	6	1.6	-0.28	-4	5
COc1cccc(N(C(=O)c2cccs2)c2nc3ccccc3s2)c1	25	1.4	1.3	8	29
C#CCCCC(=S)Nc1ccccc1	/	1.1	/	/	/
Clc1ccc(OCc2nnc(-c3ccccc3Br)o2)cc1	8	1.2	-0.13	-1	17
CCOC(=O)c1c(N)n[nH]c1-c1ccc(OC)cc1	1	1	1.6	2	-2
CCCCc1noc2c1/C(=N\O)CC(c1ccccc1)C2 (stereo unspecified)	32	1.3	0.22	-9	72*
COc1cc2[nH]c(=O)n(CCCCCC(=O)N3CC=C(c4ccccc4)CC3)c(=O)c2cc1OC	/	1.1	/	/	/
Cc1ccc(S(=O)(=O)CCC(=O)N2CCN(c3ccc(Cl)cc3)CC2)cc1	/	1.1	/	/	/
CNC1=C(Cl)C(=O)c2ccncc2C1=O	/	1.1	/	/	/
CCC1CC2CC(NC(C)=O)C1C2 (stereo unspecified)	/	1.2	/	/	/
Cc1sc2nc3ccc(N4CCCCC4)nn3c(=O)c2c1C	7	1.5	-2.6	0	24
OCCNC1=NCCN1	-8	1.2	-3.2*	-4	0
Cc1cc(C)n(-c2ccc(C(=O)Nc3sccc3C(N)=O)cc2)n1	62*	1.8	-1.4	-5	31
COC(=O)c1c(NC(=O)CCCC(=O)O)sc2c1CCC2	/	2.1*	/	/	/
Cc1ccc(N2C(=O)CC(Sc3ncn[nH]3)C2=O)cc1C (stereo unspecified)	/	1	/	/	/
CC(C)NCc1c(O)c(Br)cc2oc3c(c12)CCCC3	-22	1	-4*	0	-12
CC(=O)OCCOc1nc(N(C)C)nc(N(C)C)n1	5	1.2	1.1	7	14
CC(C)(C)c1ccc(OCCn2ccccc2=O)cc1	67*	1.9	0.22	-9	39
COc1ccccc1-n1cnc2cc(NCc3ccco3)ccc21	56*	0.7	0.97	-1	50*
Fc1cccc(F)c1CSc1nc2ccccc2[nH]1	/	0.8	/	/	/
CC1(C)NC(=O)N(CCCOc2ccc(Br)cc2Cl)C1=O	65*	1.4	0.49	-4	19
CC(=O)Nc1ccc(-c2nc3c(C)cccc3[nH]2)cc1	99*	1.2	2.6	-34	-4
SMILES	SF1 activator	MT1-MMP txn act	WNV NS2B-NS3 inh	MMP13 inh	RORa activator
C=CCn1c(C)cc(C(=O)CSc2nnc(Cc3ccccc3)o2)c1C	13	1.2	2.4	-1	3
C/C(N)=C(/C#N)C(=O)CSc1nnc(Nc2cccc(C)c2C)s1	58*	1.6	0.43	2	11
Cc1c(C2Nc3ccccc3NC3=C2C(=O)CC(C)(C)C3)cnn1C (stereo unspecified)	-6	1.3	-0.62	-1	9
Cc1nn(-c2ccccc2)c2sc(-c3n[nH]c(=S)o3)cc12	0	/	0.7	-309	21
Cc1ccc(-c2nc(-c3cccnc3)no2)c(C)c1	45	0.8	0.42	10	26
CN(C)CCNc1ncnc2c1cnn2-c1ccc(Cl)cc1	73*	1.2	0.91	-26	43
CCCC(=O)Nc1nc2ccc(OC)cc2s1	54*	1.4	1.4	-6	56*
COc1ccc2c(c1OC)C(=O)N(c1cccc(C(F)(F)F)c1)C2	59*	1.7	-0.02	-6	30
O=C1OC(c2ccccc2)=C/C1=C/N1CCCCC1	22	1.5	-1.5	4	71*
CCOc1ccc(-c2noc(-c3ccncc3)n2)cc1OCC	18	1.1	0.3	5	-10
